Results published in ChEMBL document CHEMBL4130637, “25 S-Adamantyl-23-yne-26,27-dinor-1α,25-dihydroxyvitamin D3: Synthesis, Tissue Selective Biological Activities, and X-ray Crystal Structural Analysis of Its Vitamin D Receptor Complex” (J Med Chem, 2018).
Calls of active or inactive are those of the source. No cut-off for these calls is given here.

Assays:
[1] = Drug uptake in human MG63 cells at 1 uM after 5 mins by HPLC analysis; assay type: ADME, cell-based; details: mg-63, 5 min
Outline: (§1)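 MG63 cells cultured with compound (1 µM) in medium containing 10% FBS. Uptake sampled at 5 and 10 min, stability after 24 h of culture. Compound levels in cells and medium determined by HPLC.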

[2] = Stability in human MG63 cells assessed as parent compound remaining at 1 uM after 24 hrs by HPLC analysis; assay type: ADME, cell-based, MG-63; details: read-out: Stability; outline: as §1
[3] = Drug degradation in human MG63 cells at 1 uM after 24 hrs by HPLC analysis; assay type: ADME, cell-based, MG-63; details: read-out: Drug degradation; outline: as §1
[4] = Drug uptake in human MG63 cells at 1 uM after 10 mins by HPLC analysis; assay type: ADME, cell-based; details: mg-63, 10 min; outline: as §1
[5] = molecular target: T1, Vitamin D3 receptor (Homo sapiens, UniProt P11473); test: Transrepression of VP16-tagged VDR (unknown origin) expressed in HEK293 cells harboring pCMX-GAL4-NCoR and MH100(UAS) X 4tk-LUC reporter plasmid assessed as increase in NCoR recruitment by […] reporter gene based mammalian two-hybrid assay; assay type: cell-based
T1 sequence (P11473 whole entry): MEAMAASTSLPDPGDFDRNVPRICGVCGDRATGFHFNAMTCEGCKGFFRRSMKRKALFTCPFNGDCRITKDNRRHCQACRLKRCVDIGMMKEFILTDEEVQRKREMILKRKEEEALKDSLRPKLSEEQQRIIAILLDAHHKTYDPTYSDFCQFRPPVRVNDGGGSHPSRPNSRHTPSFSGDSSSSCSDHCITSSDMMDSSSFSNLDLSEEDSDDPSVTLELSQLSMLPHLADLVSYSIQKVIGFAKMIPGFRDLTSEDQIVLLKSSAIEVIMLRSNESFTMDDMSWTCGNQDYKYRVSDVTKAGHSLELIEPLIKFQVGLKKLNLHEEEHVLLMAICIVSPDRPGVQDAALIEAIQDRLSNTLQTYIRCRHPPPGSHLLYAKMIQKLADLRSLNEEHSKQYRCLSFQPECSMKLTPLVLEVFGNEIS

[6] = molecular target: T2, Vitamin D3 receptor (Homo sapiens) (UniProt P11473); test: Agonist activity at VDR in human U937 cells assessed as increase in CYP24A1 gene expression at 100 nM after 24 hrs by RT-PCR method relative to 1,25(OH)2D3; assay type: cell-based
T2 sequence (whole entry): T1 sequence (P11473 whole entry)
Outline: (§2)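 Cells treated with ligand at 100 nM for 24 h. mRNA of the target gene measured by reverse transcription and quantitative real-time PCR. Expression given as percentage of that induced by an equal concentration of 1,25(OH)2D3. Significance tested versus vehicle control.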

[7] = molecular target: T2, Vitamin D3 receptor (Homo sapiens); test: Agonist activity at VDR in human SW480 cells assessed as increase in E-cadherin gene expression at 100 nM after 24 hrs by RT-PCR method relative to 1,25(OH)2D3; assay type: cell-based; outline: as §2
[8] = molecular target: T2, Vitamin D3 receptor (Homo sapiens); test: Transactivation of VDR (unknown origin) expressed in HEK293 cells harboring TK-Spp X 3-LUC reporter plasmid after 24 hrs by luciferase reporter gene assay relative to 1,25(OH)2D3; assay type: cell-based
Outline: (§3)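 HEK293 cells transfected with pCMX-VDR and TKSpp × 3-LUC reporter. Cells treated with vehicle or ligand at 10-14 M to 10^-8 M for 24 h, then harvested. Luciferase activity assayed alongside β-galactosidase activity.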

[9] = molecular target: T2, Vitamin D3 receptor (Homo sapiens); test: Agonist activity at VDR in HEK293 cells assessed as increase in CYP24A1 gene expression at 100 nM after 24 hrs by RT-PCR method relative to 1,25(OH)2D3; assay type: cell-based; outline: as §2
[10] = molecular target: T1, Vitamin D3 receptor; test: Transactivation of VDR (unknown origin) expressed in HEK293 cells harboring TK-Spp X 3-LUC reporter plasmid after 24 hrs by luciferase reporter gene assay; assay type: cell-based; outline: as §3
[11] = molecular target: T1, Vitamin D3 receptor; test: Transactivation of VP16-tagged VDR (unknown origin) expressed in HEK293 cells harboring pCMX-GAL4-SRC-1 and MH100(UAS) X 4tk-LUC reporter plasmid assessed as increase in SRC-1 recruitment by […] reporter gene based mammalian two-hybrid assay; assay type: cell-based
[12] = molecular target: T2, Vitamin D3 receptor (Homo sapiens); test: Agonist activity at VDR in human SW480 cells assessed as increase in CYP24A1 gene expression at 100 nM after 24 hrs by RT-PCR method relative to 1,25(OH)2D3; assay type: cell-based; outline: as §2
[13] = molecular target: T2, Vitamin D3 receptor (Homo sapiens); test: Agonist activity at VDR in human MG63 cells assessed as increase in OCN gene expression at 100 nM after 24 hrs by RT-PCR method relative to 1,25(OH)2D3; assay type: cell-based; outline: as §2
[14] = molecular target: T2, Vitamin D3 receptor (Homo sapiens); test: Displacement of [26,27-Methyl-3H]-1,25(OH)2D3 from recombinant human GST-tagged VDR LBD (140 to 427 residues) expressed in Escherichia coli BL21 preincubated for 30 mins followed by radioligand addition measured after 20 hrs relative to 1,25(OH)2D3
Outline: (§4)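 GST-VDR fusion protein incubated with [3H]1,25(OH)2D3 plus unlabeled competitor over a range of concentrations. Values are means ± standard deviations of triplicate assays.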

[15] = molecular target: T1, Vitamin D3 receptor; test: Displacement of [26,27-Methyl-3H]-1,25(OH)2D3 from recombinant human GST-tagged VDR LBD (140 to 427 residues) expressed in Escherichia coli BL21 preincubated for 30 mins followed by radioligand addition measured after 20 hrs; outline: as §4
[16] = molecular target: T2, Vitamin D3 receptor (Homo sapiens); test: Transactivation of VDR (unknown origin) expressed in HEK293 cells harboring TK-Spp X 3-LUC reporter plasmid after 24 hrs by luciferase reporter gene assay relative to control; assay type: cell-based; outline: as §3
[17] = molecular target: T2, Vitamin D3 receptor (Homo sapiens); test: Agonist activity at VDR in human HaCaT cells assessed as increase in CAMP gene expression at 100 nM after 24 hrs by RT-PCR method relative to 1,25(OH)2D3; assay type: cell-based; outline: as §2
[18] = molecular target: T2, Vitamin D3 receptor (Homo sapiens); test: Agonist activity at VDR in human U937 cells assessed as increase in CAMP gene expression at 100 nM after 24 hrs by RT-PCR method relative to 1,25(OH)2D3; assay type: cell-based; outline: as §2
[19] = molecular target: T2, Vitamin D3 receptor (Homo sapiens); test: Agonist activity at VDR in human SW480 cells assessed as increase in TRPV6 gene expression at 100 nM after 24 hrs by RT-PCR method relative to 1,25(OH)2D3; assay type: cell-based; outline: as §2
[20] = molecular target: T1, Vitamin D3 receptor; test: Transactivation of VP16-tagged VDR (unknown origin) expressed in HEK293 cells harboring pCMX-GAL4-RXRalpha and MH100(UAS) X 4tk-LUC reporter plasmid assessed as increase in interaction with RXRalpha by […] reporter gene based mammalian two-hybrid assay; assay type: cell-based
[21] = molecular target: T2, Vitamin D3 receptor (Homo sapiens); test: Agonist activity at VDR in human MG63 cells assessed as increase in CYP24A1 gene expression at 100 nM after 24 hrs by RT-PCR method relative to 1,25(OH)2D3; assay type: cell-based; outline: as §2
[22] = molecular target: T2, Vitamin D3 receptor (Homo sapiens); test: Agonist activity at VDR in human HaCaT cells assessed as increase in CYP24A1 gene expression at 100 nM after 24 hrs by RT-PCR method relative to 1,25(OH)2D3; assay type: cell-based; outline: as §2

Drug uptake [1] | remaining at 24 h, 1 µM [2] | Drug uptake [4] | IC50 [5] | Activity [6] | Emax [8] | Activity [9] | EC50 [10] | EC50 [11] | Activity [12] | Activity [13] | inhibition [14] | IC50 [15] | Activity [16] | Activity [18] | EC50 [20] | Activity [21] | Activity [22] | SMILES | also measured
3.4% | 70% | 2.3% | – | – | – | – | – | – | – | – | – | – | – | – | – | – | – | C=C1/C(=C\C=C2/CCC[C@]3(C)[C@@H]([C@H](C)CCCC(C)(C)O)CC[C@@H]23)C[C@@H](O)C[C@@H]1O [CALCITRIOL] | metabolised at 24 h, 1 µM [3]: 30%
3.1% | 49% | 6% | 0.09 nM | 54% | 87% | 160% | 0.03 nM | > 1.2 nM | 8% | 64% | 50% | 0.24 nM | 90% | 96% | > 0.14 nM | 44% | 7% | C=C1/C(=C\C=C2/CCC[C@]3(C)[C@@H]([C@H](C)CC#C[C@@H](O)C45CC6CC(CC(C6)C4)C5)CC[C@@H]23)C[C@@H](O)C[C@@H]1O | Activity [7]: 12%; Activity [17]: 24%; Activity [19]: 22%
6.1% | 43% | 9.7% | – | 85% | 81% | 100% | – | – | 50% | – | – | – | 170% | – | – | 58% | 30% | C=C1[C@H](O)CC(=C/C=C2\CCC[C@]3(C)[C@@H]([C@H](C)CC#C[C@@H](O)C45CC6CC(CC(C6)C4)C5)CC[C@@H]23)C[C@H]1O | –
6.9% | 90% | 9.5% | 1.75 nM | Active | – | Active | > 5.69 nM | > 3.2 nM | Active | Active | 4% | 3.13 nM | – | Active | > 1.2 nM | Active | Active | C=C1/C(=C\C=C2/CCC[C@]3(C)[C@@H]([C@H](C)CC#C[C@H](O)C45CC6CC(CC(C6)C4)C5)CC[C@@H]23)C[C@@H](O)C[C@@H]1O | –
